Results from article PMC8895471 (Oncology Letters, 2022).

Assays:
Format in all cases: cell-based, human
AsPC-1 cells [1] = experiment: Cytotoxicity / viability, XTT assay; details: AsPC-1, 10, 15 or 20 µM gemcitabine, 48 h
[2] = test system: RAS protein in AsPC-1 cells; experiment: Western blot analysis of RAS protein; details: AsPC-1, PNA-treated 48 h, band intensity of three blots
Summary of the method: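 AsPC-1 cells were treated with PNAs for 48 h, then lysed 20 min on ice in RIPA buffer with protease inhibitor and cleared at 13,000 rpm, 10 min, 4 °C. 20 µg protein per lane was resolved by SDS-PAGE and transferred by semi-dry blotting. Blots were blocked 1 h in 5% milk/TBST, probed overnight with anti-Ras antibody, then with peroxidase-conjugated secondary 1 h at room temperature. GAPDH served as reference.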

AsPC-1 cells [3] = experiment: Apoptosis assay using Annexin V/PI double staining; details: AsPC-1, 2 µM PNA, 48 h; untreated control 7%; mean of n=3
Summary of the method: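 AsPC-1 cells (5×10^5) were seeded in six-well plates and transfected the next day with PNAs using lipofectamine, then incubated for 48 h. Adherent and floating cells were harvested by trypsinization, washed, and resuspended in ice-cold binding buffer with FITC-Annexin V and PI. Cells were stained 15 min at room temperature in the dark and analysed by flow cytometry. Data are mean ± standard error, n=3.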

[4] = test system: mutant KRAS gene expression (mRNA) in AsPC-1 cells; experiment: KRAS expression profile by quantitative real-time PCR; details: AsPC-1, 2 µM or 4 µM PNAs, 48 h, normalised to GAPDH, n=3

Compound: Nc1ccn([C@@H]2O[C@H](CO)[C@@H](O)C2(F)F)c(=O)n1 [Gemcitabine]
- cell viability (XTT) (AsPC-1 cells [1]): total death with no dose response

Compound: CTACGCCATCAGCTCCA-KKK [PNA1]
- RAS protein levels (western blot) [2]: decrease in total RAS protein levels
- apoptosis (percentage of apoptotic cells) (AsPC-1 cells [3]): 18%
- effect on mutant KRAS gene expression (mRNA, RT-qPCR) [4]: weaker effect of PNA1 at 4 µm compared to PNA1 at 1 µM

Compound: CTDCGCCDTCDGCTCCD-KKK [PNA3]
- apoptosis (percentage of apoptotic cells) (AsPC-1 cells [3]): 20%
- effect on mutant KRAS gene expression (mRNA, RT-qPCR) [4]: dose-dependent and have a significant effect

Compound: CTDCpGCCDTCpDGCTCCpD [PNA14]
- apoptosis (percentage of apoptotic cells) (AsPC-1 cells [3]): 20%
- effect on mutant KRAS gene expression (mRNA, RT-qPCR) [4]: dose-dependent and have a significant effect
